Each block holds one compound with its values, some of them ahead of it.
Columns and labels:
[1] = Antiinflammatory activity in human neutrophils assessed as inhibition of fMLP/cytochalasin B-induced elastase release at 10 ug/ml after 5 mins; assay type: functional; conditions: Neutrophil
Outline: (§1)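 Neutrophils (6 × 10^5/mL) given MeO-Suc-Ala-Ala-Pro-Val-p-nitroanilide (100 µM) as substrate, equilibrated 2 min at 37 °C, then exposed to compound for 5 min. Stimulated with FMLP (100 nM)/CB (0.5 µg/mL). Absorbance at 405 nm followed continuously. Initial rate of elastase release expressed as percentage of the FMLP/CB-activated DMSO control. Genistein served as positive control.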

[2] = Antiinflammatory activity in human neutrophils assessed as inhibition of fMLP/cytochalasin B-induced superoxide anion generation at 10 ug/ml after 5 mins by spectrophotometry; assay type: functional; conditions: Neutrophil
Outline: (§2)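 Neutrophils isolated by dextran sedimentation and Ficoll centrifugation. Cells supplemented with ferricytochrome c (0.5 mg/mL) and Ca2+ (1 mM), equilibrated 2 min at 37 °C, then given compound for 5 min. CB (1 µg/mL) added 3 min before FMLP (100 nM) activation for 10 min. Superoxide dismutase-inhibitable ferricytochrome c reduction followed continuously at 550 nm with stirring.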

HepG2 = assay: Cytotoxicity against human HepG2 cells by MTT assay; assay type: functional, cell-based
Outline: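 Human liver carcinoma HepG2 cells, viability read by MTT assay. Camptothecin served as positive control.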

[3] = Antiinflammatory activity in human neutrophils assessed as inhibition of fMLP/cytochalasin B-induced elastase release after 5 mins; assay type: functional, cell-based; conditions: Neutrophil; outline: as §1
[4] = Antiinflammatory activity in human neutrophils assessed as inhibition of fMLP/cytochalasin B-induced superoxide anion generation after 5 mins by spectrophotometry; assay type: functional, cell-based; conditions: Neutrophil; outline: as §2

Compound: C=C1C[C@@H](OC(C)=O)/C=C(\COC(C)=O)CC[C@@H]2/C(=C\[C@H](O)C=C(C)C)C(=O)OC[C@@H]12 [ASTEROLAURIN E]
- inhibition at 10 µg/mL [1]: 36%
- inhibition at 10 µg/mL [2]: 24%
- IC50 (HepG2): > 40 µM

Compound: C=C1C[C@@H](OC(C)=O)/C=C(\C)CC[C@@H]2/C(=C\[C@H](O)C=C(C)C)C(=O)OC[C@@H]12
- inhibition at 10 µg/mL [1]: 13%
- inhibition at 10 µg/mL [2]: 9%
- IC50 (HepG2): > 40 µM

- IC50 [3]: 18.7 µM
- IC50 [4]: 23.6 µM
Compound: C=C1C[C@@H](OC(C)=O)/C=C(\C)CC[C@@H]2/C(=C\C=C\C(C)(C)O)CO[C@H](O)[C@@H]12 [ASTEROLAURIN D]
- inhibition at 10 µg/mL [1]: 68%
- inhibition at 10 µg/mL [2]: 56%
- IC50 (HepG2): > 40 µM

Compound: C=C1C[C@@H](O)[C@@H](O)C(=C)CC[C@@H]2C([C@@H](OC(C)=O)[C@H](C=C(C)C)OC(C)=O)=CO[C@H](OC(C)=O)[C@@H]12 [ASTEROLAURIN C]
- inhibition at 10 µg/mL [1]: 39%
- inhibition at 10 µg/mL [2]: 22%
- IC50 (HepG2): > 40 µM

Compound: C=C1C[C@@H](O)[C@@H](O)/C(C)=C\C[C@@H]2C([C@@H](OC(C)=O)[C@H](C=C(C)C)OC(C)=O)=CO[C@H](OC(C)=O)[C@@H]12 [ASTEROLAURIN B]
- inhibition at 10 µg/mL [1]: 30%
- inhibition at 10 µg/mL [2]: 31%
- IC50 (HepG2): > 40 µM

Compound: O=c1c(-c2ccc(O)cc2)coc2cc(O)cc(O)c12 [GENISTEIN]
- inhibition at 10 µg/mL [1]: 52%
- inhibition at 10 µg/mL [2]: 65%

- IC50 [3]: 40 µM
Compound: C=C1C[C@@H](O)[C@@H]2O[C@@]2(C)CC[C@@H]2C([C@@H](OC(C)=O)[C@H](C=C(C)C)OC(C)=O)=CO[C@H](OC(C)=O)[C@@H]12 [ASTEROLAURIN A]
- IC50 (HepG2): 8.9 µM

Reference: ChEMBL document CHEMBL1154794, “Asterolaurins A-F, xenicane diterpenoids from the Taiwanese soft coral Asterospicularia laurae” (J Nat Prod, 2009)
